High-throughput results from PubChem.
A selection: hits, their analogues and other compounds. The true share with any hit is near 2.4%.
SR-BI DiI-HDL act – activators of SR-BI mediated DiI-HDL uptake, primary screen, ldlA[mSR-BI] CHO cells, DiI fluorescence; 3 h; 100 = double the neutral-control signal; activation, % at 12.5 µM; hit rate 0.096% among 320,000; AID 504775, 2011;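 active = mean replicate activation of at least 60% and every replicate at or above 60%; inconclusive = mean or all-replicate condition met, but not both; inactive = mean below 60% and not all replicates reaching 60%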;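 also: 0% = median plate neutral-control signal and 100% = twice that signal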
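Test system: SR-BI-overexpressing, LDLR-lacking CHO cells; Also added: labelled HDL, 10 µg/mL; Measured by: bottom-read cell fluorescence after medium removal, ex 550/em 595 nm; Timing: 3 h uptake period with compound, 37 °C; Buffer or medium: F12, 0.5% BSA, 25 mM HEPES; Doses: single compound concentration, delivered by pin transfer.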
MIN6 prolif – inducers of MIN6 beta-cell proliferation, primary screen, ATP luminescence, uHTS. proliferation, % at 10 µM. hit rate 0.29% among 330,000. MIN6 cells proliferation, ATPlite luminescence, 48 h; cells starved in 0.2% serum; 100% = growth in 10% serum. AID 2380, 2010;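 active = compounds whose signal lies at least 3.5 SD above the mean of all wells on their plate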;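 also: 0% = DMSO-treated cells in low-serum medium and 100% = 10% serum control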
Calb FLC – C. albicans growth inhibition with fluconazole, primary screen, CaCi-2 strain, Alamar Blue fluorescence; C. albicans CaCi-2 + fluconazole, 48 h; growth inhibition, % (test concentration not listed); hit rate 0.57% among 300,000;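 active = growth inhibition above about 58% in most replicates, limit read from the data, passing the limit was not always enough; inconclusive = exactly half the replicates above a set limit; inactive = most replicates below a set limit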;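 also: all wells also contain fluconazole at 8 µg/ml as a sub-toxic cotreatment; 0% = median of DMSO wells and 100% = median of geldanamycin control wells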
Insulin prom up – insulin promoter activators in MIN6 cells, imaging, high-content screening, mouse beta cells; MIN6 insulin promoter-GFP reporter; active compounds read high; z-score at 5 µM; hit rate 0.3% among 190,000; AID 1625, 2009;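 active = z-score above 3 at 5 µM with at least 500 cells counted in the well; inconclusive = wells under 500 cells, flagged as cytotoxic or low count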
SR-BI DiI inh – inhibitors of SR-BI mediated HDL lipid uptake, primary screen, ldlA[mSR-BI] cells, fluorescence, single point | inhibition, % at 12.5 µM | Scavenger receptor class B member 1 (Mus musculus), Q61009 | hit rate 0.96% among 320,000 | AID 488896, 2010 | ldlA[mSR-BI] CHO cells, DiI-HDL uptake fluorescence, 3 h;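 active = mean replicate inhibition of at least 70% and a set share of replicates each scoring 70 or more; inconclusive = meets just one of the two criteria; inactive = fails both criteria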;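 also: 0% = median of neutral control wells and 100% = median of positive control wells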
Target sequence (Q61009 whole entry, looked up): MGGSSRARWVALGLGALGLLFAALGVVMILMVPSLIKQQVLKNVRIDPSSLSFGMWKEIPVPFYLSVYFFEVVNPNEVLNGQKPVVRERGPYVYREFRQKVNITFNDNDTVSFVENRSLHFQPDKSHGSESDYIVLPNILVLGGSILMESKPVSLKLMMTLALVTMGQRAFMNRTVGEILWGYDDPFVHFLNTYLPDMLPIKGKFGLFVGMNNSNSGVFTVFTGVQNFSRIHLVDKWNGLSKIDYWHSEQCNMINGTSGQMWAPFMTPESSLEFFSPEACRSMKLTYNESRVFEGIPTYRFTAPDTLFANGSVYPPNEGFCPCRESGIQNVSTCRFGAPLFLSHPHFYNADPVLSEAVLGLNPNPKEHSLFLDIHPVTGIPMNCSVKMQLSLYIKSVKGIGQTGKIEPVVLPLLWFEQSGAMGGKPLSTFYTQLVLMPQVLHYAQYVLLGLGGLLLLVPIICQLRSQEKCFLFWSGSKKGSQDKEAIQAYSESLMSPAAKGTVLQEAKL
HTR2A ag – mouse Htr2a agonists via beta-arrestin recruitment, primary screen, cell-based, luminescence; 5-hydroxytryptamine receptor 2A (Mus musculus), P35363; CHO-K1 mHTR2A beta-arrestin complementation; percent of 30 µM serotonin response; activation, % at 7.6 µM; hit rate 0.66% among 360,000;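 active = activation above a run cutoff, the mean activation of all tested compounds plus 3 SD, cut at about 14% in these data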;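 also: 0% = plate median of compound wells and 100% = 30 µM serotonin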
Numbers without * were called inactive; ? = inconclusive; . = no result given.

SMILES | SR-BI DiI-HDL act | MIN6 prolif | Calb FLC | Insulin prom up | SR-BI DiI inh | HTR2A ag
NC(=O)c1ccc(N=Nc2c(-c3ccccc3)[nH]n(-c3ccccc3)c2=O)cc1 | . | -5.2 | -0.5 | -0.87 | . | .
O=C(N/N=C/c1cc(Br)ccc1O)C(=O)Nc1ccccc1OC(F)(F)C(F)F | -129.2 | . | 26.8 | -4.33 | 129.2* | -3.0
O=C(N/N=C/c1ccc([N+](=O)[O-])o1)c1ccccc1-n1cccc1 | -14.8 | -2.1 | -8.5 | . | 14.8 | -4.1
Cc1ccc2c(c1)N(C(=O)CCC(=O)N1CCC(C(N)=O)CC1)CC(C)O2 (configuration not stated) | -10.3 | 1.8 | 8.4 | . | 10.3 | 0.0
Cc1ccc(C2=CSC3=NNC4(CCCCC4)NN23)cc1 | -7.2 | -4.5 | 111.1* | -0.25 | 7.2 | -5.1
O=C(CCN1C(=O)C2C3C=CC(C4CC34)C2C1=O)Nc1ccc(Cl)cc1O (configuration not stated) | 15.1 | -1.4 | . | . | -15.1 | -2.6
O=S(=O)(Nc1ccc(F)cc1)N1CCCCCC1 | . | -1.1 | 2.1 | -0.32 | . | 0.0
O=C(CCC(=O)N1CCSc2ccccc21)NC1CCCCC1 | -1.6 | -0.5 | -6.7 | . | 1.6 | -5.9
Cc1n[nH]c(=S)n(NC(=O)CC(=O)Nn2c(=S)[nH]nc(C)c2=O)c1=O | -2.1 | -0.8 | 93.3* | -0.56 | 2.1 | -12.7
O=[N+]([O-])c1ccc(Cl)cc1N/N=C/c1ccncc1 | -8.0 | 2.2 | 5.1 | . | 8.0 | 2.6
O=C(O)CCC1OC(=O)C(O)=C1c1ccccc1 (configuration not stated) | 4.6 | 0.2 | -1.1 | 0.83 | -4.6 | 0.5
Cc1ccc(Cl)cc1N1CCN(C(=O)CCCn2c(=O)c3cccn3c3cccnc32)CC1 | -69.3 | -6.7 | 13.7 | . | 69.3 | -1.0
COCCCNC(=O)/C(C#N)=c1\s/c(=C\c2ccccc2OC(F)F)c(=O)n1CCCOC | -19.7 | 0.0 | 2.7 | 1.47 | 19.7 | -2.2
COc1ccccc1NC(=O)c1ccc(NC(=O)CN2CCN(C(=O)c3ccco3)CC2)cc1 | -78.8 | 0.9 | 10.4 | -0.32 | 78.8* | 12.5
CS(=O)(=O)N(CC(=O)NCc1ccncc1)C1CCCCC1 | 3.0 | -0.5 | -2.3 | 0.83 | -3.0 | 0.7
CCCCn1c(=O)c(CCC(=O)OCC(=O)NCc2ccc(OC)c(OC)c2)nc2ccccc21 | 5.5 | 0.5 | 76.9* | -0.9 | -5.5 | -2.0
O=C1c2cccnc2C(=O)N1CNc1ccc(Cl)cc1 | 7.5 | 2.7 | 134.0* | -0.09 | -7.5 | 13.7
COc1ccc(NC(=O)Nc2ccc3c(c2)C(=O)N([C@H](C)CO)C[C@H](C)[C@@H](CN(C)S(=O)(=O)c2ccccc2)O3)cc1 | -11.9 | -2.4 | . | . | 11.9 | 6.9
Cc1cc(C)c(C)c(C(=O)CSc2nnc(-c3ccc4[nH]c(C)c(C)c4c3)o2)c1C | -83.7 | -2.1 | -8.1 | -0.93 | 83.7* | -10.0
C/C(=N/NC(=O)c1ccccc1O)c1ccc(N2C(=O)C3CCCCC3C2=O)cc1 (configuration not stated) | 4.7 | -1.6 | 111.0* | 0.28 | -4.7 | 1.6
Cc1nc2c3cc(F)ccc3n(Cc3ccc(F)cc3)c2s1 | -80.2 | -4.5 | 6.0 | 0.35 | 80.2* | -5.2
CC(=O)Nc1ccc(SCCN2CC[C@@H](C)CCC2=O)cc1 | 3.8 | 0.1 | . | . | -3.8 | 6.6
Cc1cc2oc(=O)cc(-c3ccccc3)c2c(C)c1-c1ccc(C#N)cc1 | -81.8 | . | . | . | 81.8* | 0.6
Cc1cc(Cl)ccc1OCc1cn2cccnc2n1 | 2.7 | -2.9 | 61.1* | 0.2 | -2.7 | -4.4
CCc1cccc(NC(=O)Cn2c(=O)n(CCC(=O)NCC3CCCO3)c(=O)c3cc(OC)c(OC)cc32)c1 (configuration not stated) | 378.9* | 4.2 | -1.4 | . | -378.9 | -2.4
SMILES | SR-BI DiI-HDL act | MIN6 prolif | Calb FLC | Insulin prom up | SR-BI DiI inh | HTR2A ag
CCOC(=O)c1sc(NCc2ccco2)c(-c2nc3ccccc3s2)c1N | -87.7 | -4.6 | -2.5 | 1.82 | 87.7* | 3.9
CCCCOc1ccc(C(=O)NCC(=O)N(C)CC(=O)Nc2ccc(N3CCOCC3)cc2)cc1 | -82.4 | 0.2 | 8.4 | . | 82.4* | 13.7
COC(=O)C1=C(O)C(C(=O)OC)C(c2ccc(C)cc2)C(C#N)(C#N)C1c1ccc(C)cc1 (configuration not stated) | 9.5 | -6.0 | -7.5 | . | -9.5 | 5.2
S=c1[nH]nc(-c2cc(-c3ccccc3)n[nH]2)n1/N=C/C(Br)=C/c1ccccc1 | . | -4.1 | -6.1 | -0.44 | . | 0.8
CCOc1cc(C(=O)N/N=C\c2cn(CC)nc2C)cc(OCC)c1OCC | -81.2 | 0.0 | 16.9 | 0.85 | 81.2* | -4.6
COc1ccc2[nH]c(C(=O)NCCN3CCOCC3)cc2c1 | 8.0 | -4.2 | 2.0 | -0.86 | -8.0 | 1.9
CCC(/C=C1\Sc2ccc(OC)cc2N1CC)=C\c1sc2ccc(OC)cc2[n+]1CCCS(=O)(=O)[O-] | 15.5 | -5.9 | 3.8 | -3.29 | -15.5 | 4.7
Cc1onc(-c2ccccc2Cl)c1C(=O)Nc1nnc(C(C)C)s1 | 2.6 | 1.5 | -2.1 | -0.67 | -2.6 | 0.4
CCOC(=O)C1=C(CN2CCN(c3ccc(F)cc3)CC2)NC(=O)NC1c1cccs1 (configuration not stated) | -78.3 | 6.0 | 16.9 | 0.39 | 78.3* | -7.0
COc1ccccc1CNCC(O)(c1ccc(F)cc1)c1ccc(F)cc1 | -33.4 | -4.7 | -7.0 | . | 33.4 | -10.0
Cc1cc(C(=O)CCC(=O)N(C)CC2COc3ccccc3O2)c(C)s1 (configuration not stated) | . | . | . | . | . | -10.5
CC(=O)Nc1nc(-c2ccc3c(c2)CCN3C(=O)C2CC2)c(C)s1 | -94.7 | -4.6 | 3.5 | . | 94.8* | 2.7
CC(C)CN(C(=O)COC(=O)c1ccc2c(c1)OCO2)c1c(N)n(Cc2ccccc2)c(=O)[nH]c1=O | -14.1 | -4.0 | . | . | 14.1 | -1.1
Cc1cccc(C)c1NC(=O)C1(C)CN(S(C)(=O)=O)CC(=O)N1Cc1ccco1 (configuration not stated) | . | . | . | . | . | -2.7
Cn1ncc(Cl)c1C(=O)Nc1nnc(C2CC2)s1 | 15.5 | -2.5 | 21.7 | . | -15.5 | -0.7
O=C(Nc1cc2c3c(c1)C1CCCC1CN3CC1CCCC21)c1ccccc1 (configuration not stated) | -79.9 | -5.2 | 88.8* | -0.16 | 79.9* | -4.7
COc1ccc(Cn2c(O)c(/C=N/NC(=O)c3cccnc3)c3ccccc3c2=O)cc1 | -31.5 | . | 102.9* | 1.04 | 31.5 | -1.6
Cc1ccc2cc(C=C(C#N)C#N)c(N3CCCCC3)nc2c1 | -4.9 | -4.3 | 58.2* | 0.29 | 4.9 | 3.2
COC(=O)[C@]12CCCCC=C1N(Cc1ccco1)C(=O)[C@H](CC(=O)NCc1ccc(C)o1)C2 | . | . | . | . | . | 0.9
